This note sets out measurements from ChEMBL document CHEMBL1146124, “Kinesin spindle protein (KSP) inhibitors. Part 3: synthesis and evaluation of phenolic 2,4-diaryl-2,5-dihydropyrroles with reduced hERG binding and employment of a phosphate prodrug strategy for aqueous solubility” (Bioorg Med Chem Lett, 2006).

Data set [1] in a line: Half life in rat at 1 mg/kg, iv. More on the design: dose 1 mg/kg, route intravenous. Format: ADME, organism-based. To be noted: in vivo. In outline: (§1)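 Given intravenously to rats at 1 mpk, with DMSO as the vehicle.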
Data set [2] can be described thus: Plasma clearance in dog at 0.4 mg/kg, iv. The class given is ADME, organism-based, Canis lupus familiaris. Also noted: dose 0.4 mg/kg, route intravenous. Put shortly: (§2)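 Given intravenously to dogs at 0.4 mpk, with DMSO as the vehicle.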
Another data set concerns Canis familiaris. Kind of data set: Ratio of AUC's for parent compound after prodrug dosing and parent compound dosing in dog at 0.4 mg/kg, iv. The conditions noted are these: in vivo. More on the design: dose 0.4 mg/kg, route intravenous. The class given is ADME, organism-based, Canis lupus familiaris. In outline: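 Prodrug and parent were each given intravenously in DMSO to dogs at 0.4 mpk. The value is the AUC of parent after prodrug dosing divided by the AUC after direct parent dosing, expressed as a percentage.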

For the next data set, the system named is Rattus norvegicus. Briefly: Ratio of AUC's for parent compound after prodrug dosing and parent compound dosing in rat at 1 mg/kg, iv. To be noted: in vivo. The class given is ADME, organism-based. Also noted: dose 1 mg/kg, route intravenous. Put shortly:
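Prodrug and parent were each given intravenously in DMSO to rats at 1 mpk. The value is the AUC of parent after prodrug dosing divided by the AUC after direct parent dosing, expressed as a percentage.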

Data set [3] is described as follows: Half life in dog at 0.4 mg/kg, iv. The class given is ADME, organism-based, Canis lupus familiaris. More on the design: dose 0.4 mg/kg, route intravenous. To be noted: in vivo. In outline: as §2
The nature of data set [4]: Plasma clearance in rat at 1 mg/kg, iv. Format: ADME, organism-based. Also noted: dose 1 mg/kg, route intravenous. In outline:
as §1

For the next data set, the system named is A2780. Kind of data set: Mitotic arrest in A2780 cells. The conditions noted are these: Homo sapiens. Format: functional, cell-based. Put shortly: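 M-phase arrest read out by antibody-based detection of phosphonucleolin. Values are the average of at least two determinations, with standard deviations of 25–50%.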
The target in data set [5] is T1, Kinesin-like protein KIF11 (Homo sapiens, UniProt P52732).
T1 sequence (P52732 whole entry): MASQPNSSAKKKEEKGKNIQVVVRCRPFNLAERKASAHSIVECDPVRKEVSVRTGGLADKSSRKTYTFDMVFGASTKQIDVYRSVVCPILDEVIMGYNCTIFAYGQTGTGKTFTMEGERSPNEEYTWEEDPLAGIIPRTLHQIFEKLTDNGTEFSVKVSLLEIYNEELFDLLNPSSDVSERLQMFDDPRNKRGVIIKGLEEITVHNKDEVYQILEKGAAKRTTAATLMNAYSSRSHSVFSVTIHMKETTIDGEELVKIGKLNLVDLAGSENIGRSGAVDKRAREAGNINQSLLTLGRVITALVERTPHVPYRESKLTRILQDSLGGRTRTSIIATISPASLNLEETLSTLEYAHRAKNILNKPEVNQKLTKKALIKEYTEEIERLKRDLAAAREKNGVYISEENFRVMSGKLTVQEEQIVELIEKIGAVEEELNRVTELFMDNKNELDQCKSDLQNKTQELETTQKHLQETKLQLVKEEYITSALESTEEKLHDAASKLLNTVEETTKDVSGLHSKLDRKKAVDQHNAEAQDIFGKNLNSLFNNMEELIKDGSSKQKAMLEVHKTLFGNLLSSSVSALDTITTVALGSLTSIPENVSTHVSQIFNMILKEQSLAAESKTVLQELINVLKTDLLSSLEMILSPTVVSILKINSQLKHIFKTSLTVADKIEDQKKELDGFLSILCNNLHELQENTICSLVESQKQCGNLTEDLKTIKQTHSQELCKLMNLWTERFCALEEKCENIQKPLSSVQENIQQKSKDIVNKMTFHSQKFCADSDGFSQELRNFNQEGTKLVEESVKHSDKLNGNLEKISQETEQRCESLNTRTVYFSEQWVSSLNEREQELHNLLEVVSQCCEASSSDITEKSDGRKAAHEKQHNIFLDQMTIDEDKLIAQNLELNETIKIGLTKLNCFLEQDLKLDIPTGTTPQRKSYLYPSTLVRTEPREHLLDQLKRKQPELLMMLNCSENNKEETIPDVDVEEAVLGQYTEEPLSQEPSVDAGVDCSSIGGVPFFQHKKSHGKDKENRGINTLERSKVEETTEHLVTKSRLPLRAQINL
Briefly: Inhibition of KSP by ATPase assay.

Data set [6] concerns the target Voltage-gated inwardly rectifying potassium channel KCNH2 (Homo sapiens, UniProt Q12809). Briefly: Inhibitory activity against human hERG receptor expressed in HEK cells. Background: The hERG channel carries a current that helps repolarise heart muscle cells.

SMILES strings stand for the structures.

Chain of Voltage-gated inwardly rectifying potassium channel KCNH2 (Q12809 whole entry): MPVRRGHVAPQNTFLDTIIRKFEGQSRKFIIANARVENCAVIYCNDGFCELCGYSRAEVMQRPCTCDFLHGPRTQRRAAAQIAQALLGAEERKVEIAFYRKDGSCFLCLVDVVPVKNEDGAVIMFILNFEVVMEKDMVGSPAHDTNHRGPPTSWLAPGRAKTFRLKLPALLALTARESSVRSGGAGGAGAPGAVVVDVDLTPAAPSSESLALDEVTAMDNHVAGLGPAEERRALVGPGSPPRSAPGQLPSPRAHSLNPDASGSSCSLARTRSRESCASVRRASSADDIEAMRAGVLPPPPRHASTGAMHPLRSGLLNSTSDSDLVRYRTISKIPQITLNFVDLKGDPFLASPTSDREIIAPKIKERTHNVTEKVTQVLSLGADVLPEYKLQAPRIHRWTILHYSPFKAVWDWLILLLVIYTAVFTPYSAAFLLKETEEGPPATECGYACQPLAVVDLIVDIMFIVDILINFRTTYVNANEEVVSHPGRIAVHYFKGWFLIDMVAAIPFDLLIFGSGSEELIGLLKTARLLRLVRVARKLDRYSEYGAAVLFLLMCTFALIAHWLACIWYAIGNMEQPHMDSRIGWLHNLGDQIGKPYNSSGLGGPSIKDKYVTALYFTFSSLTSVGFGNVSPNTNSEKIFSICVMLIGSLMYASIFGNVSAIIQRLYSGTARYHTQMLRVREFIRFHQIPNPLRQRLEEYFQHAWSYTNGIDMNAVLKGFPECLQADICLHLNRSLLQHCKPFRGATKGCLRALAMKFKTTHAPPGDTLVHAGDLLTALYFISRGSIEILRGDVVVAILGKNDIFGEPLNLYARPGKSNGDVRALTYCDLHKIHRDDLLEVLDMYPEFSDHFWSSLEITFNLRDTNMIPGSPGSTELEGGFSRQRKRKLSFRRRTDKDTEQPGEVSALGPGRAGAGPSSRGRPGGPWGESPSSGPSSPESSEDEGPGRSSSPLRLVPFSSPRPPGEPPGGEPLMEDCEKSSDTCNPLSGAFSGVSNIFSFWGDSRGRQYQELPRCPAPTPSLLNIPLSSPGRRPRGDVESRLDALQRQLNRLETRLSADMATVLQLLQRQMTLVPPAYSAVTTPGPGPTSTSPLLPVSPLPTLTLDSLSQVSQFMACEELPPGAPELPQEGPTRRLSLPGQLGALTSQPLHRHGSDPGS

A word on the half-life: it is how long it takes for the measured level to halve. Lower therefore signals rapid decline. One may read the clearance as the rate of elimination divided by the concentration. Read a low clearance as inefficient removal. Take `CC(C)(C)[C@H](NC(=O)OCCO)C(=O)N1CC(c2cc(F)ccc2F)=C[C@H]1c1ccccc1`: the half-life in data set [1] was 18 min; in data set [3], 168 min. Moreover, the results for the clearance in data set [2] and in data set [4] were 11 mL/min/kg and 68 mL/min/kg, respectively. The “Ratio AUC” value with Canis familiaris was determined as 38%; in the data set with Rattus norvegicus, 57%.

What is called EC50 is the concentration giving half of the maximal effect. Read a low EC50 as greater potency. In general, IC50 refers to the concentration that inhibits the measured activity by half. `CN(CCO)C(=O)N1CC(c2cc(F)ccc2F)=C[C@H]1c1cccc(O)c1` yielded an EC50 in the data set with A2780 of 9.1 nM. In data set [5], this compound came in with an IC50 of 4 nM.

With `CC(C)(C)[C@H](NC(=O)OCCOP(=O)(O)O)C(=O)N1CC(c2cc(F)ccc2F)=C[C@H]1c1ccccc1`, the half-life in data set [1] and in data set [3] was under 6 min in each case.

As for `CN(C(=O)N1CC(c2cc(F)ccc2F)=CC1c1cccc(O)c1)C1CCNCC1` (racemic), the midpoint of the response in the data set on A2780, the EC50, lay at 8.5 nM. For the same compound, the midpoint of inhibition in [5], the IC50, lay at 5.5 nM.

Regarding `CN(C)C(=O)N1CC(c2cc(F)ccc2F)=C[C@H]1c1cccc(OP(=O)(O)O)c1`, the half-life in data set [1] was 9 min; in data set [3] it was 15 min.

Take `O=C([C@@H](O)C1CC1)N1CC(c2cc(F)ccc2F)=C[C@H]1c1cccc(O)c1`: a half-maximal effect in the data set on A2780 (EC50) was put at 3.1 nM. In data set [5], this compound returned an IC50 of 2.9 nM.

With `CC(C)(C)C(=O)N1CC(c2cc(F)ccc2F)=C[C@H]1c1cccc(O)c1`, the IC50 was found to be 7800 nM in [6] and 13 nM in data set [5]. For the same compound, in the data set on A2780, the EC50 was determined as 37 nM.

For `CN(C)C(=O)N1CC(c2cc(F)ccc2F)=C[C@H]1c1cccc(O)c1`, the half-life was 18 min in [1] and 90 min in data set [3]. Further, the clearance in data set [2] amounted to 13 mL/min/kg; in [4], 68 mL/min/kg. The same compound had an EC50 with A2780 of 22 nM. In addition, the IC50 in data set [5] worked out at 7 nM.

`N[C@H](C(=O)N1CC(c2cc(F)ccc2F)=C[C@H]1c1cccc(O)c1)C1CC1` displayed an EC50 in the data set with A2780 of 3 nM. Moreover, the IC50 in [5] was 0.5 nM.

As to `CC(C)(C)[C@H](O)C(=O)N1CC(c2cc(F)ccc2F)=C[C@H]1c1cccc(O)c1`, the EC50 in the data set on A2780 is 2.6 nM. Moreover, the IC50 in data set [5] stood at 1.3 nM.

As for `CC(C)[C@H](N)C(=O)N1CC(c2cc(F)ccc2F)=C[C@H]1c1cccc(O)c1`, the EC50 with A2780 turned out to be 3.3 nM. The compound also yielded an IC50 in data set [5] of 1.2 nM.
